Test results as given in ChEMBL document CHEMBL1121835, “Synthesis and anxiolytic activity of 6-(substituted-phenyl)-1,2,4-triazolo[4,3-b]pyridazines” (J Med Chem, 1981).
The source made the active and inactive calls. The rule behind the calls is not given here.

How the values were obtained:
[1] = biological target: T1, GABA-A receptor; anion channel (Rattus norvegicus) (UniProt O09028+P15431+P18506+P18508+P19969+P20236+P23574+P23576+P28471+P28473+P30191+P62813+P63079+P63138+Q91ZM7+Q9ES14); assay: In vitro inhibition of [3H]diazepam binding towards Benzodiazepine receptor at 1 uM; type: protein-complex assay
Rattus norvegicus [2] = species on record: Rattus norvegicus; assay: Anxiolytic activity for protection against pentylenetetrazole-induced convulsions.; type: functional, organism-based
Method in brief: (§1)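 Rats in groups of 10, food-deprived 24 h, given 4–6 graded doses of compound orally (or ip where noted). PTZ at 23 mg/kg was injected iv into the caudal vein 60 min later. Protection meant no clonic seizure lasting at least 5 s. The number protected was counted and the ED50 estimated.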

Rattus norvegicus [3] = assay: In vivo protection against pentylenetetrazole-induced convulsions in the rat.; type: functional; method in brief: as §1
Rattus norvegicus [4] = assay: Hypotensive activity in saline-loaded spontaneously hypertensive rats following 100 mg/kg p.o. administration.; type: functional; parameters: unit not given beside the values; conditions: route oral
Method in brief: (§2)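 Male Okamoto SH rats, about 300 g, gavaged with compound suspended in 2% boiled starch, with 0.9% NaCl loading at 25 mL/kg, at 0 h. An identical dose without saline followed at 24 h. Mean arterial pressure was taken by iliac artery puncture under local lidocaine at 28 h. Values are from one to three rats.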

Rattus norvegicus [5] = assay: Hypotensive activity evaluated as mean arterial blood pressure (MABP) in saline-loaded spontaneously hypertensive rats dosed (per oral) at 25 mg/kg; type: functional; method in brief: as §2
Rattus norvegicus [6] = species on record: Rattus norvegicus; assay: Anxiolytic activity for protection against pentylenetetrazole-induced convulsions in experiment 1; type: functional; method in brief: as §1
Rattus norvegicus [7] = species on record: Rattus norvegicus; assay: Anxiolytic activity for protection against pentylenetetrazole-induced convulsions in experiment 2; type: functional; method in brief: as §1
Rattus norvegicus [8] = assay: Compound was evaluated for anxiolytic activity for protection against pentylenetetrazole-induced convulsions; No activity at 50 mg/kg; type: functional, organism-based; parameters: dose 50 mg/kg; method in brief: as §1
Rattus norvegicus [9] = species on record: Rattus norvegicus; assay: Average reduction in blood pressure over control (4 rats) at 2 hr in spontaneous hypertensive rats; type: functional
Method in brief: (§3)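 Conscious cannulated male Okamoto SH rats, 300–350 g, dosed po with vehicle (2% boiled starch) or compound at 1, 5, 10 and 25 mg/kg. A second po dose was given 20 h later, and pressure was recorded continuously for 4 h. The value is the mean reduction against controls at 2 and 4 h, n = 4.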

Rattus norvegicus [10] = species on record: Rattus norvegicus; assay: Average reduction in blood pressure over control (4 rats) at 4 hr in spontaneous hypertensive rats; type: functional; method in brief: as §3
[11] = biological target: GABA-A receptor; anion channel; assay: In vitro for inhibition of [3H]diazepam towards Benzodiazepine receptor from rat; type: protein-complex assay
Method in brief: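 Rat frontal cortex homogenized in ice-cold 0.32 M sucrose; crude P2 synaptosomal fraction resuspended in 50 mM Tris-HCl pH 7.4. IC50 read graphically from % inhibition vs log concentration plots.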

[12] = biological target: T1, GABA-A receptor; anion channel (Rattus norvegicus); assay: In vitro percent inhibition of [3H]diazepam binding to rat GABA-A benzodiazepine receptor at 1 uM; type: protein-complex assay
Rattus norvegicus [13] = assay: Compound was evaluated for anxiolytic activity for protection against pentylenetetrazole-induced convulsions administered intraperitoneally; type: functional; conditions: ip; method in brief: as §1
Rattus norvegicus [14] = assay: Compound was evaluated for anxiolytic activity for protection against pentylenetetrazole-induced convulsions; no activity at 50 mg/kg; type: functional, organism-based; parameters: dose 50 mg/kg; method in brief: as §1
Rattus norvegicus [15] = assay: Compound was evaluated for anxiolytic activity for protection against pentylenetetrazole-induced convulsions administered orally; No activity at 50 mg/Kg; type: functional, organism-based; method in brief: as §1
Rattus norvegicus [16] = assay: Hypotensive activity evaluated as mean arterial blood pressure (MABP) in saline-loaded spontaneously hypertensive rats dosed (per oral) at 100 mg/kg; Toxic at 100 mg/Kg; type: functional, organism-based; method in brief: as §2
Rattus norvegicus [17] = assay: Hypotensive activity evaluated as mean arterial blood pressure (MABP) in saline-loaded spontaneously hypertensive rats dosed (per oral) at 50 mg/kg; type: functional; method in brief: as §2
[18] = Rattus norvegicus, read-out: ED50

For `c1ccc(-c2ccc3nnc(-c4ccccc4)n3n2)cc1`, the inhibition [1] was 74% and the ED50 (Rattus norvegicus [2]) was “inactive”.

With `Cc1cc2nncn2nc1-c1cccc(C#N)c1` the ED50 (Rattus norvegicus [3]) was 34 mg/kg, the MABP (Rattus norvegicus [4]) was 88 and the MABP (Rattus norvegicus [5]) was 135.

`FC(F)(F)c1nnc2ccc(-c3ccccc3)nn12` showed an ED50 (Rattus norvegicus [6]; [18]) of 15 mg/kg and an ED50 (Rattus norvegicus [7]) of 18 mg/kg.

In the case of `Nc1cccc(-c2ccc3nncn3n2)c1`, the inhibition [1] is reported as 32%, the ED50 (Rattus norvegicus [6]; [18]) is reported as 15 mg/kg and the ED50 (Rattus norvegicus [7]) is reported as 16.6 mg/kg.

In the case of `Cc1cc2nncn2nc1-c1cccc(C(F)(F)F)c1`, the inhibition [1] is reported as 21% and the ED50 (Rattus norvegicus [3]) is reported as 12.9 mg/kg.

For `CCc1nnc2ccc(-c3ccccc3)nn12`, the ED50 (Rattus norvegicus [8]) was “inactive”.

For `Cc1nnc2ccc(-c3ccccc3Cl)nn12`, the inhibition [1] was < 10%, the ED50 (Rattus norvegicus [3]) was 14 mg/kg and the MABP (Rattus norvegicus [4]) was 123.

`Cc1cc2nnc(C)n2nc1-c1cccc(C(F)(F)F)c1` showed an inhibition [1] of 26%, an ED50 (Rattus norvegicus [3]) of 13.8 mg/kg and an MABP (Rattus norvegicus [4]) of 129.

Compound `CCCc1nnc2ccc(-c3ccccc3)nn12` has an inhibition [1] of 38%, an MABP (Rattus norvegicus [4]) of 110 and an MABP (Rattus norvegicus [5]) of 145.

In the case of `FC(F)(F)c1ccc(-c2ccc3nncn3n2)cc1`, the inhibition [1] is reported as 21%, the BP (Rattus norvegicus [9]) is reported as -15 mmHg and the BP (Rattus norvegicus [10]) is reported as -12 mmHg. It also gave an ED50 (Rattus norvegicus [3]) of 5.8 mg/kg, an MABP (Rattus norvegicus [4]) of 85 and an MABP (Rattus norvegicus [5]) of 136.

With `Cc1cc2nnc(C)n2nc1-c1ccc(F)cc1` the inhibition [1] was < 10% and the ED50 (Rattus norvegicus [2]) was “inactive”.

In the case of `CCc1nnc2ccc(-c3ccc(Cl)cc3)nn12`, the ED50 (Rattus norvegicus [2]) is reported as “inactive” and the MABP (Rattus norvegicus [4]) is reported as 141.

In the case of `Cc1cc(-c2ccc(F)cc2)nn2c(C)nnc12`, the inhibition [1] is reported as < 10%, the ED50 (Rattus norvegicus [2]) is reported as “inactive” and the MABP (Rattus norvegicus [4]) is reported as 126.

With `Cl.Clc1cccc(Cl)c1NC1=NCCN1` [CLONIDINE HYDROCHLORIDE] the MABP (Rattus norvegicus [4]) was 102.

`Cc1nnc2ccc(-c3ccccc3)nn12` gave an IC50 [11] of 633 nM, an inhibition [1] of 55% and an ED50 (Rattus norvegicus [6]; [18]) of 2.3 mg/kg. The ED50 (Rattus norvegicus [7]) was 2.9 mg/kg.

For `Cc1cc2nncn2nc1-c1cccc(F)c1`, the ED50 (Rattus norvegicus [2]) was “inactive” and the MABP (Rattus norvegicus [4]) was 142.

`Cc1nnc2ccc(-c3ccc(F)cc3)nn12` was tested, and the IC50 [11] was 589 nM, the inhibition [1] was 65% and the inhibition [12] was 64%. It also gave an ED50 (Rattus norvegicus [6]) of 2 mg/kg and an ED50 (Rattus norvegicus [6]; [18]) of 3.4 mg/kg.

In the case of `Clc1ccc(-c2ccc3nncn3n2)cc1`, the inhibition [1] is reported as < 10%, the BP (Rattus norvegicus [9]) is reported as -15 mmHg and the BP (Rattus norvegicus [10]) is reported as -17 mmHg. The ED50 (Rattus norvegicus [6]; [18]) was 5.3 mg/kg, the ED50 (Rattus norvegicus [7]) was 9.8 mg/kg and the MABP (Rattus norvegicus [4]) was 110. For the same compound, the MABP (Rattus norvegicus [5]) was 136.

In the case of `COc1cccc(-c2ccc3nncn3n2)c1`, the inhibition [1] is reported as 34%, the inhibition [12] is reported as 29% and the ED50 (Rattus norvegicus [13]) is reported as 50 mg/kg.

In the case of `COCc1nnc2ccc(-c3ccccc3)nn12`, the inhibition [1] is reported as < 10%, the ED50 (Rattus norvegicus [6]; [18]) is reported as 9.5 mg/kg and the ED50 (Rattus norvegicus [7]) is reported as 6.4 mg/kg.

With `CNC1=Nc2ccc(Cl)cc2C(c2ccccc2)=[N+]([O-])C1` [CHLORDIAZEPOXIDE] the IC50 [11] was 248 nM, the inhibition [1] was 75% and the ED50 (Rattus norvegicus [3]) was 1.7 mg/kg.

For `CC(=O)Nc1cccc(-c2ccc3nnc(C)n3n2)c1`, the IC50 [11] was 633 nM, the inhibition [1] was 56% and the EC50 (Rattus norvegicus [14]) was “Not Active”.

With `COCc1nnc2ccc(-c3cccc(C(F)(F)F)c3)nn12` the inhibition [1] was 23% and the ED50 (Rattus norvegicus [3]) was 6.4 mg/kg.

For `Cc1nnc2ccc(-c3ccc(Cl)c(Cl)c3)nn12`, the ED50 (Rattus norvegicus [2]) was “inactive”.

`COc1cccc(-c2ccc3nnc(C)n3n2)c1` gave an IC50 [11] of 309 nM and an inhibition [1] of 74%.

In the case of `Cc1nnc2ccc(-c3ccc(C(F)(F)F)cc3)nn12`, the inhibition [1] is reported as 17%, the ED50 (Rattus norvegicus [15]) is reported as “inactive” and the ED50 (Rattus norvegicus [13]) is reported as 15 mg/kg. The MABP (Rattus norvegicus [16]) was “Toxic”, the MABP (Rattus norvegicus [5]) was 157 and the MABP (Rattus norvegicus [17]) was 123.

With `Cc1nnc2ccc(-c3cccc(F)c3)nn12` the IC50 [11] was 1200 nM, the inhibition [1] was 47% and the inhibition [12] was 43%. It also gave an ED50 (Rattus norvegicus [3]) of 3.1 mg/kg.

`CN1C(=O)CN=C(c2ccccc2)c2cc(Cl)ccc21` [DIAZEPAM] gave an ED50 (Rattus norvegicus [3]) of 1.8 mg/kg.

`c1ccc(Cc2nnc3ccc(-c4ccccc4)nn23)cc1` was tested, and the ED50 (Rattus norvegicus [2]) was “inactive”.

In the case of `FC(F)(F)c1cccc(-c2ccc3nnc(C(F)(F)F)n3n2)c1`, the inhibition [1] is reported as 60% and the ED50 (Rattus norvegicus [2]) is reported as “inactive”.
